As a reminder, the IC50 is the point on the concentration scale where inhibition reaches its midpoint. Read a low IC50 as inhibition by little substance.

Drawing on ChEMBL document CHEMBL2440020, “Design, Synthesis, and Anti-leukemic Activity of Stereochemically Defined Constrained Analogs of FTY720 (Gilenya)” (ACS Med Chem Lett, 2013), this text covers Activity and IC50 for eleven molecules.

Type in all cases: functional, cell-based
Assay [1] concerns SUP-B15. Nature of the assay: Cytotoxicity against Ph-positive human SUP-B15 cells at 0.1 to 10 uM after 72 hrs by vital dye exclusion/flow cytometric analysis. On the technique in general: A flow cytometer gives signals particle by particle.
Assay [2] can be described thus: Downregulation of 4F2hc surface expression in Ph-positive human SUP-B15 cells at 10 uM after 72 hrs by vital dye exclusion/flow cytometric analysis.
Assay [3] has as its system BV-173. Nature of the assay: Cytotoxicity against Ph-positive human BV173 cells after 72 hrs by vital dye exclusion/flow cytometric analysis. Particulars: BV-173, 72 h. The gist of the method: (§1)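 Viability of human leukaemia and prostate cancer lines, and of murine bone marrow cells expressing BCR-Abl p190, was scored by vital dye exclusion and flow cytometry after 72 h of exposure. IC50 values are given as means with SEM and were compared with the reference control by two-tailed t-test.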

A short description of assay [4]: Cytotoxicity against Ph-positive human SUP-B15 cells after 72 hrs by vital dye exclusion/flow cytometric analysis. The note with it: SUP-B15, 72 h. The gist of the method: as §1
Assay [5] is described as follows: Cytotoxicity against BCR-ABL fusion protein 190 expressing mouse bone marrow cells after 72 hrs by vital dye exclusion/flow cytometric analysis. The note with it: Bone marrow cell. The gist of the method: as §1
Assay [6] has as its system CCRF-CEM. Nature of the assay: Cytotoxicity against Ph-negative human CCRF-CEM cells after 72 hrs by vital dye exclusion/flow cytometric analysis. The gist of the method:
as §1

The test system of assay [7] is DU-145. Nature of the assay: Cytotoxicity against human DU145 cells after 72 hrs by vital dye exclusion/flow cytometric analysis. The note with it: DU-145, 72 h. The gist of the method:
as §1

Assay [8] can be described thus: Cytotoxicity against Ph-negative human BLIN-1 cells after 72 hrs by vital dye exclusion/flow cytometric analysis. The gist of the method:
as §1

For assay [9], the system named is PC-3. Description: Cytotoxicity against human PC3 cells after 72 hrs by vital dye exclusion/flow cytometric analysis. The note with it: PC-3, 72 h. The gist of the method:
as §1

Assay [10] deals with NALM-6. Description: Cytotoxicity against Ph-negative human NALM6 cells after 72 hrs by vital dye exclusion/flow cytometric analysis. The note with it: NALM-6, 72 h. The gist of the method: as §1

Calls of active or inactive are those of the source. The rule behind the calls is not given here.

`CCCCCCCCc1ccc(CO[C@@H]2CN[C@@H](C)C2)cc1`: the result in assay [1] and in assay [2] was Active.

As to `CCCCCCCCc1ccc(CO[C@H]2CN[C@@H](CO)C2)cc1`, the IC50 in assay [3] was 9.7 µM; in assay [4], 8.3 µM; in assay [5], 4 µM; in assay [6], 8.1 µM.

Consider `CCCCCCCCc1ccc(CO[C@@H]2CN[C@@H](COC)C2)cc1`, for which the outcome in [1] and in [2] was Active.

With `CCCCCCCCc1ccc(CO[C@@H]2CN[C@H](CO)C2)cc1`, the IC50 in [3] was determined as 13.8 µM; in [4], 16.7 µM; in [5] it was 8.4 µM; in assay [6], 11.6 µM.

As to `CCCCCCCCc1ccc(CO[C@@H]2CCNC2)cc1`, the outcome in [1] and in [2] was Active.

For `CCCCCCCCc1ccc(CO[C@H]2CCNC2)cc1`, the outcome in [1] and in assay [2] was Active.

As for `CCCCCCCCc1ccc(CCC(N)(CO)CO)cc1` [FINGOLIMOD], the concentration for half-maximal inhibition (IC50) in assay [3] amounted to 6.3 µM; in assay [7] it was 6.5 µM; in assay [8], 5.5 µM; in assay [4], 6.8 µM; in [5], 3.3 µM; in assay [9], 9.8 µM. In addition, the figures for the IC50 in assay [6] and in [10] were 6.8 µM and 9.6 µM, respectively.

`CCCCCCCCc1ccc(CO[C@@H]2CCN[C@H]2CO)cc1`: in assay [1], the outcome was inactive.

For the molecule `CCCCCCCCc1ccc(CO[C@@H]2CN[C@@H](CO)C2)cc1`, the IC50 is 3.8 µM in [3]; 15.1 µM in assay [7]; 6.9 µM in assay [8]; 2 µM in assay [4]; 0.5 µM in assay [5]; 13.5 µM in assay [9]. The concentration for half-maximal inhibition (IC50) in [6] is 8.2 µM; in assay [10], 13.5 µM.

As to `CCCCCCCCc1ccc(CO[C@H]2CN[C@H](CO)C2)cc1`, the half-inhibitory concentration (IC50) in assay [3] amounted to 10.4 µM; in [7], 10.8 µM; in assay [8], 7.5 µM; in assay [4] it was 7.7 µM; in assay [5] it was 5.7 µM; in assay [9], 14.3 µM. The IC50 in assay [6] stood at 11 µM; in assay [10] it was 15 µM.

`CCCCCCCCc1ccc(CO[C@H]2CN[C@H](C)C2)cc1`: the outcome in assay [1] and in [2] was Active.
